Source: ChEMBL document CHEMBL4028836, “Optimization of M4 positive allosteric modulators (PAMs): The discovery of VU0476406, a non-human primate in vivo tool compound for translational pharmacology” (Bioorg Med Chem Lett, 2017)

Key:
[1] = Aqueous solubility of the compound at pH 7.4; format: physicochemical; details: buffer
[2] = Drug metabolism in cynomolgus monkey cryopreserved hepatocytes assessed as metabolite M3 formation; format: ADME, cell-based, Macaca fascicularis, Hepatocyte
[3] = target: Muscarinic acetylcholine receptor M2 (Rattus norvegicus, UniProt P10980); experiment: Activity at rat M2 receptor
Chain of Muscarinic acetylcholine receptor M2 (P10980 whole entry): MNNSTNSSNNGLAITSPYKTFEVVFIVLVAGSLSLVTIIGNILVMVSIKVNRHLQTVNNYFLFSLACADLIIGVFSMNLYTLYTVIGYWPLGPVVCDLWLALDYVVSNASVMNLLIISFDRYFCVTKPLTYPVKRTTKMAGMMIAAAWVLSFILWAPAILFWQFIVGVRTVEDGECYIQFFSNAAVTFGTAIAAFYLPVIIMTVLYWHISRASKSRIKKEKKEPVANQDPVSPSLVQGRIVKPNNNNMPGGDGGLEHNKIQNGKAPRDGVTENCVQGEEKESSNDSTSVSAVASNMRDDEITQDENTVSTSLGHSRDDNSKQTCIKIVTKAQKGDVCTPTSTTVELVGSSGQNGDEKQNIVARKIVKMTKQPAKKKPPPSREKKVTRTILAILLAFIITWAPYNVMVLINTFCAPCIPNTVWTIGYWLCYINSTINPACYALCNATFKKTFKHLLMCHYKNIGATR

[4] = target: Muscarinic acetylcholine receptor M5 (Homo sapiens, UniProt P08912); experiment: Activity at human M5 receptor
Chain of Muscarinic acetylcholine receptor M5 (Homo sapiens, UniProt P08912) (P08912 whole entry): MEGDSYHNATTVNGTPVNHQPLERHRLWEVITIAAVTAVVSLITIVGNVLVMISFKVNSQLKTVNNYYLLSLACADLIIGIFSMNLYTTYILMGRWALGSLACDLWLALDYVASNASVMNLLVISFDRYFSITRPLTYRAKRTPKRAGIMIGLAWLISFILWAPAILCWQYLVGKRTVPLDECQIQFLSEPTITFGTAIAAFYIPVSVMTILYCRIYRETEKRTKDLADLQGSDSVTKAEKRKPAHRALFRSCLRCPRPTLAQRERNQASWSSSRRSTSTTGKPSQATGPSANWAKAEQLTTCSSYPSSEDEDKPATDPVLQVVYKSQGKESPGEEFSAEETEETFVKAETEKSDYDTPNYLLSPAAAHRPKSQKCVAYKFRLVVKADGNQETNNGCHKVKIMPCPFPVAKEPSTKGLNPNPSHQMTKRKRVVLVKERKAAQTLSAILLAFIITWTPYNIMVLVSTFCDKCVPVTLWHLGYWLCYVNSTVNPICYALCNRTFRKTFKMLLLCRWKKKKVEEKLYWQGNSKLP

[5] = Unbound brain concentration in rat; format: ADME, tissue-based
[6] = Drug metabolism in human cryopreserved hepatocytes assessed as metabolite M3 formation; format: ADME, cell-based, Hepatocyte
[7] = Positive allosteric modulation of dog M4 receptor assessed as increase in acetylcholine-induced calcium mobilization; set-up: species or system Canis lupus familiaris
Procedure, shortened: (§1)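 M4 PAM concentration-response curves measured by calcium mobilization at the stated species' receptor. Potency reported as EC50/pEC50 and efficacy as % of acetylcholine maximum.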

[8] = Brain to plasma permeability coefficient, Kp of the compound in dog at 3 mg/kg, iv or po at 2 hrs post dose; format: ADME, organism-based, Canis lupus familiaris
Procedure, shortened: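 Dog terminal study, with brain, plasma and CSF collected at 2.0 hr. Brain:plasma Kp, Kp,uu and Ccsf:Cplasma,u were derived.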

[9] = test system: Rattus norvegicus; experiment: Elimination half-life in Sprague-Dawley rat at 0.1 to 1 mg/kg, iv; format: ADME, organism-based; details: in vivo
[10] = Drug metabolism in dog cryopreserved hepatocytes assessed as metabolite M6 formation; format: ADME, cell-based, Canis lupus familiaris, Hepatocyte
[11] = target: Muscarinic acetylcholine receptor M3 (Homo sapiens, UniProt P20309); experiment: Activity at human M3 receptor
Chain of Muscarinic acetylcholine receptor M3 (Homo sapiens, UniProt P20309) (P20309 whole entry): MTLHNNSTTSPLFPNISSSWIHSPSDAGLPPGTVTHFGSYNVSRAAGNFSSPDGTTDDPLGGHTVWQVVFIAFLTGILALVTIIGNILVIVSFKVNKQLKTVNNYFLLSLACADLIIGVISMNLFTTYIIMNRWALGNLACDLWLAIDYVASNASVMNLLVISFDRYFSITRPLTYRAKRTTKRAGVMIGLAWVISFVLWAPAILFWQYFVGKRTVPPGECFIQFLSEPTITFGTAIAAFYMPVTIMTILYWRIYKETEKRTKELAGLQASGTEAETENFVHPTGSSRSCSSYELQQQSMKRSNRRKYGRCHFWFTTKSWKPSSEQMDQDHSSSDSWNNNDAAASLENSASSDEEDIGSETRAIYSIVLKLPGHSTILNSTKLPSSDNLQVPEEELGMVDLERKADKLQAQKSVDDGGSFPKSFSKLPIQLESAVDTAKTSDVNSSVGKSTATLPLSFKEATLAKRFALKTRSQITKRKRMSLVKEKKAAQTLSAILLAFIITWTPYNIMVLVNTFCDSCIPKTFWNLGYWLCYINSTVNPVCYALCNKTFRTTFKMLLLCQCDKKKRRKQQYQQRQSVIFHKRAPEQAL

[12] = Glutathione reactivity in human hepatic microsomes assessed as GSH-adduct formation; format: ADME, Liver, Microsome
[13] = target: Cytochrome P450 2D6 (Homo sapiens, UniProt P10635); experiment: Inhibition of CYP2D6 (unknown origin); format: ADME
Chain of Cytochrome P450 2D6 (P10635 whole entry): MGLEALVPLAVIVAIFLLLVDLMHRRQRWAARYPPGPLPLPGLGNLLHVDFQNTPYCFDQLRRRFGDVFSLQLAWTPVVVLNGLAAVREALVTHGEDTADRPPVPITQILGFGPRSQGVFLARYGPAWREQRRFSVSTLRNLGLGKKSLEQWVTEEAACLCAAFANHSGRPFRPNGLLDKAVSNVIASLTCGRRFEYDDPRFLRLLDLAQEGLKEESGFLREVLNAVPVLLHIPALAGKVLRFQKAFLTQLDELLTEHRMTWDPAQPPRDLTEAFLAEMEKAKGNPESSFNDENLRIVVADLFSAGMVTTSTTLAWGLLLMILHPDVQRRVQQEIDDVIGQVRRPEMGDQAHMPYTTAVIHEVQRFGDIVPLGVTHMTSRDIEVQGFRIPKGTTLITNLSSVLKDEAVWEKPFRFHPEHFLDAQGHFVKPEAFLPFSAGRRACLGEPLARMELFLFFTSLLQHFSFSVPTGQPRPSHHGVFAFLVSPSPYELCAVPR

[14] = Drug metabolism in cynomolgus monkey cryopreserved hepatocytes assessed as metabolite M6 formation; format: ADME, cell-based, Macaca fascicularis, Hepatocyte
[15] = Drug metabolism in dog cryopreserved hepatocytes assessed as metabolite M5 formation; format: ADME, cell-based, Canis lupus familiaris, Hepatocyte
[16] = Drug metabolism in rat cryopreserved hepatocytes assessed as metabolite M1 formation; format: ADME, cell-based, Hepatocyte
[17] = Drug metabolism in human cryopreserved hepatocytes assessed as metabolite M1 formation; format: ADME, cell-based, Hepatocyte
[18] = Positive allosteric modulation of cynomolgus monkey M4 receptor assessed as increase in acetylcholine-induced calcium mobilization; set-up: species or system Macaca fascicularis; procedure, shortened: as §1
[19] = Drug metabolism in dog cryopreserved hepatocytes assessed as metabolite M1 formation; format: ADME, cell-based, Canis lupus familiaris, Hepatocyte
[20] = target: Cytochrome P450 2C9 (Homo sapiens, UniProt P11712); experiment: Inhibition of CYP2C9 (unknown origin); format: ADME
Chain of Cytochrome P450 2C9 (P11712 whole entry): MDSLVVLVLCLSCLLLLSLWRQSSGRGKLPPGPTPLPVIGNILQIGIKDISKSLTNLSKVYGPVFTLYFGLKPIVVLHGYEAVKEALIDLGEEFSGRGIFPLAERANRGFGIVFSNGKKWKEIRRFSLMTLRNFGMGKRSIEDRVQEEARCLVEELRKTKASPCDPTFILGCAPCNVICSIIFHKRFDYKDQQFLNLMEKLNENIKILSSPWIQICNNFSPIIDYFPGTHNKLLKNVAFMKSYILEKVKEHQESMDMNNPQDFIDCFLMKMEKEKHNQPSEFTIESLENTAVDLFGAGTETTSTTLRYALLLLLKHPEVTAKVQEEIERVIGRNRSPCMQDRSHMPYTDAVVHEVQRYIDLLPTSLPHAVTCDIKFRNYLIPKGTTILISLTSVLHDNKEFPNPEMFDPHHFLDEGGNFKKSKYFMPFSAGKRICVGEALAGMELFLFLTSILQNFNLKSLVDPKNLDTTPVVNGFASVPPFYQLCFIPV

[21] = test system: Rattus norvegicus; experiment: Volume of distribution at steady state […] in Sprague-Dawley rat at 0.1 to 1 mg/kg, iv; format: ADME, organism-based; details: in vivo
Procedure, shortened: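 IV pharmacokinetics in Sprague-Dawley rats at 0.1–1.0 mg/kg. CLp, elimination t½ and Vss derived.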

[22] = target: Muscarinic acetylcholine receptor M1 (Rattus norvegicus, UniProt P08482); experiment: Activity at rat M1 receptor
Chain of Muscarinic acetylcholine receptor M1 (Rattus norvegicus, UniProt P08482) (P08482 whole entry): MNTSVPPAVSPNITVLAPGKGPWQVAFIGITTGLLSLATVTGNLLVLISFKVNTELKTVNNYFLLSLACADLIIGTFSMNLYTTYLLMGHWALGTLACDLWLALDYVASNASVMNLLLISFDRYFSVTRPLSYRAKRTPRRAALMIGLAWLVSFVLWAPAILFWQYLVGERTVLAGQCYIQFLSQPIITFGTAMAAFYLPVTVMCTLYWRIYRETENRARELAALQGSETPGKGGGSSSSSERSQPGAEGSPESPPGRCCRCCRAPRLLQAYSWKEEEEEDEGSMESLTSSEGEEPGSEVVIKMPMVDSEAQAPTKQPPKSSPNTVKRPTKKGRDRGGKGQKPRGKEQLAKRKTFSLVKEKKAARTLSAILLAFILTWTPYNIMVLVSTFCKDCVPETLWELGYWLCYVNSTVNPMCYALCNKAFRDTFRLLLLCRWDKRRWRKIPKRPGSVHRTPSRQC

[23] = target: CYP3A4 (Homo sapiens, UniProt P08684); experiment: Induction of CYP3A4 in cryopreserved human hepatocytes measured after 48 hrs; format: ADME, cell-based
Procedure, shortened: (§2)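 Cryopreserved human hepatocytes incubated for 48 hr, with enzyme activity as read-out. Induction expressed as EC50 and Emax.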

[24] = target: Muscarinic acetylcholine receptor M3 (Rattus norvegicus, UniProt P08483); experiment: Activity at rat M3 receptor
Chain of Muscarinic acetylcholine receptor M3 (Rattus norvegicus, UniProt P08483) (P08483 whole entry): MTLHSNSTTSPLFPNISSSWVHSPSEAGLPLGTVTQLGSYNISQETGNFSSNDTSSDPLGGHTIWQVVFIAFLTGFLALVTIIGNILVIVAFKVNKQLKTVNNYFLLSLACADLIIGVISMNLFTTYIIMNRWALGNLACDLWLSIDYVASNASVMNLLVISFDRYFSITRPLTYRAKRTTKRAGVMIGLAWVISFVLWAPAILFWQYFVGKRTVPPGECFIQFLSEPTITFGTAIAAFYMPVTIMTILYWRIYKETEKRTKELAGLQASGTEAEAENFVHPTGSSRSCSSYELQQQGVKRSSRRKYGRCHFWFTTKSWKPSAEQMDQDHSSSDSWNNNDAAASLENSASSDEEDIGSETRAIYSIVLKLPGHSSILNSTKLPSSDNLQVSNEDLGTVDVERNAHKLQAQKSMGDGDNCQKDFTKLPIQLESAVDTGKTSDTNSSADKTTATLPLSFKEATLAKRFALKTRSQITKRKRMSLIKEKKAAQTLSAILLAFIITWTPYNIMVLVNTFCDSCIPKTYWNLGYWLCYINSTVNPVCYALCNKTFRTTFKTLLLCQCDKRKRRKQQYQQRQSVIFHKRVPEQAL

[25] = Drug metabolism in rat cryopreserved hepatocytes assessed as metabolite M6 formation; format: ADME, cell-based, Hepatocyte
[26] = Drug metabolism in cynomolgus monkey cryopreserved hepatocytes assessed as metabolite M2 formation; format: ADME, cell-based, Macaca fascicularis, Hepatocyte
[27] = Drug metabolism in human cryopreserved hepatocytes assessed as metabolite M2 formation; format: ADME, cell-based, Hepatocyte
[28] = Brain to plasma permeability coefficient, Kp of the compound in Sprague-Dawley rat at 0.1 to 0.2 mg/kg, iv measured at 0.25 hrs post dose; format: ADME, organism-based
Procedure, shortened: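 Sprague-Dawley rats were dosed IV at 0.1–0.2 mg/kg, with brain and plasma sampled at 0.25 hr. Brain:plasma Kp was calculated, with Kp,uu where unbound fractions were available.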

[29] = Drug metabolism in cynomolgus monkey cryopreserved hepatocytes assessed as metabolite M8 formation; format: ADME, cell-based, Macaca fascicularis, Hepatocyte
[30] = target: Muscarinic acetylcholine receptor M1 (Homo sapiens, UniProt P11229); experiment: Activity at human M1 receptor
Chain of Muscarinic acetylcholine receptor M1 (Homo sapiens, UniProt P11229) (P11229 whole entry): as the sequence (P08482 whole entry) above, with V5A, S254T, S309P, K320R, G337A, V413I counted along it

[31] = Drug metabolism in cynomolgus monkey cryopreserved hepatocytes assessed as metabolite M1 formation; format: ADME, cell-based, Macaca fascicularis, Hepatocyte
[32] = Drug metabolism in human cryopreserved hepatocytes assessed as metabolite M7 formation; format: ADME, cell-based, Hepatocyte
[33] = Drug metabolism in cynomolgus monkey cryopreserved hepatocytes assessed as metabolite M4 formation; format: ADME, cell-based, Macaca fascicularis, Hepatocyte
[34] = Drug metabolism in human cryopreserved hepatocytes assessed as metabolite M6 formation; format: ADME, cell-based, Hepatocyte
[35] = target: T1, Cytochrome P450 1A2 (Homo sapiens, UniProt P05177); experiment: Inhibition of CYP1A2 (unknown origin); format: ADME
T1 sequence (P05177 whole entry): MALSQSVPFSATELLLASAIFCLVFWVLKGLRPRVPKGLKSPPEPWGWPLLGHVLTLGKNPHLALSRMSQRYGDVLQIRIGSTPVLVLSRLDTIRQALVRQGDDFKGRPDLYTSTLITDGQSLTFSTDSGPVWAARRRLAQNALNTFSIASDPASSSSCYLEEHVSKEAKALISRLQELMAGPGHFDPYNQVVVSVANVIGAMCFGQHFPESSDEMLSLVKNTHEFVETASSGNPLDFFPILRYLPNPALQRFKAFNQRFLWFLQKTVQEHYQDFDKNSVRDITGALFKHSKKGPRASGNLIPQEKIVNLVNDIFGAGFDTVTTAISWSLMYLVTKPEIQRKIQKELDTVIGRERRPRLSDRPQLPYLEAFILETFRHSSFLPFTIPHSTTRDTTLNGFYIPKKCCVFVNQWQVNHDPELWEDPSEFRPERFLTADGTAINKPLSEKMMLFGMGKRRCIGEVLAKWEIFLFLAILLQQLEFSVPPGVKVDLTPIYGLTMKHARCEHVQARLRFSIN

[36] = Unbound plasma concentration in human; format: ADME, cell-free
[37] = Drug metabolism in rat cryopreserved hepatocytes assessed as metabolite M5 formation; format: ADME, cell-based, Hepatocyte
[38] = test system: Salmonella typhimurium; experiment: Mutagenicity in Salmonella typhimurium TA100 in absence of S9 fraction by mini-Ames test; format: toxicity; details: salmonella enterica subsp. enterica serovar typhimurium
Procedure, shortened: (§3)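 Mini-Ames mutagenicity assay in Salmonella typhimurium strains TA98 and TA100, run with and without S9 metabolic activation.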

[39] = target: Muscarinic acetylcholine receptor M5 (Rattus norvegicus, UniProt P08911); experiment: Activity at rat M5 receptor
Chain of Muscarinic acetylcholine receptor M5 (Rattus norvegicus, UniProt P08911) (P08911 whole entry): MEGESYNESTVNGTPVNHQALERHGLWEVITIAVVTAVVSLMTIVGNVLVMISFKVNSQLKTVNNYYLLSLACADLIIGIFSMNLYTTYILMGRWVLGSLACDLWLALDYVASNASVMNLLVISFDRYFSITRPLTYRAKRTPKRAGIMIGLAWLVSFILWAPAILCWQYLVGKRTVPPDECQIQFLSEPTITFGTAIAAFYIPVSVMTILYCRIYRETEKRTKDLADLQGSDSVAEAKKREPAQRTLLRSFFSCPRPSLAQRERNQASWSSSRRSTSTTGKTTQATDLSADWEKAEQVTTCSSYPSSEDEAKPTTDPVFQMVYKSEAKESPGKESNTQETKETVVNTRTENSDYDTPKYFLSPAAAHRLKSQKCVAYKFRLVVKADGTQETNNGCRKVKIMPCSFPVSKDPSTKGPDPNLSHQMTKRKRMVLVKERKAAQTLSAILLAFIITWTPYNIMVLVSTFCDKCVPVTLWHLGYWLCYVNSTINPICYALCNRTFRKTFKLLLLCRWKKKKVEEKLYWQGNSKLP

[40] = Drug metabolism in cynomolgus monkey cryopreserved hepatocytes assessed as metabolite M7 formation; format: ADME, cell-based, Macaca fascicularis, Hepatocyte
[41] = target: CYP2B6 (Homo sapiens, UniProt P20813); experiment: Induction of CYP2B6 in cryopreserved human hepatocytes measured after 48 hrs; format: ADME, cell-based; procedure, shortened: as §2
Chain of CYP2B6 (P20813 whole entry): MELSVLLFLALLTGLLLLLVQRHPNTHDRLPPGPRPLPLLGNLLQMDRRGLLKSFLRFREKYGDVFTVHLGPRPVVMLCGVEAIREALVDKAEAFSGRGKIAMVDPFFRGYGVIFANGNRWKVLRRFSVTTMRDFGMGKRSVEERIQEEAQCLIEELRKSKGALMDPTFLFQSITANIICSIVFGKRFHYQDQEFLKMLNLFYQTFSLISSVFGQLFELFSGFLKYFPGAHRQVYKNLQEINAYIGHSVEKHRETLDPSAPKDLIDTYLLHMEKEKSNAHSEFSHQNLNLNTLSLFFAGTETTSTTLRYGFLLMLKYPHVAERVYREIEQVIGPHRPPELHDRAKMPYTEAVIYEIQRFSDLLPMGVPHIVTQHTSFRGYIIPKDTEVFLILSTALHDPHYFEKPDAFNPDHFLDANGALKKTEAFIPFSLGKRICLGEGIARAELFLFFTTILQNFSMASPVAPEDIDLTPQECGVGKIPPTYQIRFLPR

[42] = target: Cytochrome P450 3A4 (Homo sapiens, UniProt P08684); experiment: Inhibition of CYP3A4 (unknown origin); format: ADME
[43] = test system: Salmonella typhimurium; experiment: Mutagenicity in Salmonella typhimurium TA100 in presence of S9 fraction by mini-Ames test; format: toxicity; details: salmonella enterica subsp. enterica serovar typhimurium; procedure, shortened: as §3
[44] = target: Voltage-gated inwardly rectifying potassium channel KCNH2 (Homo sapiens, UniProt Q12809); experiment: Inhibition of human ERG
[45] = Unbound plasma concentration in rat; format: ADME, cell-free

solubility [1]: < 0.5 µM
Drug metabolism [2]: Metabolite_Detected
EC50 [3]: > 30 µM
EC50 [4]: > 30 µM
fraction unbound [5]: 0.02
Drug metabolism [6]: Metabolite_Detected
EC50 [7]: 0.111 µM
pEC50 [7]: 6.95
Kp [8]: 0.74
beta t1/2 [9]: 2.7 h
Drug metabolism [10]: Metabolite_Detected
EC50 [11]: > 30 µM
Activity [12]: Not Active
IC50 [13]: 19 µM
Drug metabolism [14]: Metabolite_Detected
Drug metabolism [15]: Metabolite_Detected
Drug metabolism [16]: Metabolite_Detected
Drug metabolism [17]: Metabolite_Detected
pEC50 [18]: 7.06
Drug metabolism [19]: Metabolite_Detected
IC50 [20]: > 30 µM
Vdss [21]: 0.34 L/kg
EC50 [22]: > 30 µM
EC50 at 48 h [23]: > 50 µM
EC50 [24]: > 30 µM
Drug metabolism [25]: Metabolite_Detected
Drug metabolism [26]: Metabolite_Detected
Drug metabolism [27]: Metabolite_Detected
Kp [28]: 0.11
Drug metabolism [29]: Metabolite_Detected
EC50 [30]: > 30 µM
Drug metabolism [31]: Metabolite_Detected
Drug metabolism [32]: Metabolite_Detected
Drug metabolism [33]: Metabolite_Detected
Drug metabolism [34]: Metabolite_Detected
IC50 [35]: 11 µM
fraction unbound [36]: 0.011
Drug metabolism [37]: Metabolite_Detected
EC50 [39]: > 30 µM
Drug metabolism [40]: Metabolite_Detected
EC50 at 48 h [41]: > 50 µM
IC50 [42]: > 30 µM
fraction unbound [45]: 0.002
Structure (SMILES): Cc1nnc2sc(C(=O)NCc3ccc(-c4cccnc4F)cc3)c(N)c2c1C
Activity [38]: Non-Toxic
Activity [43]: Non-Toxic
IC50 [44]: > 33 µM
